From ChEMBL document CHEMBL3992522, “Antileishmanial Activity of Pyrazolopyridine Derivatives and Their Potential as an Adjunct Therapy with Miltefosine” (J Med Chem, 2017)
Active and inactive are the calls of the source. The calls are words filed in the database; no cut-off is given here.

Experiments:
Assay type in all cases: functional
Leishmania donovani [1] = assay: Antileishmanial activity against Leishmania donovani MHOM/IN/80/DD8 promastigote forms harboring luciferase gene at 25 uM after 72 hrs by Steady-Glo reagent based luminescence assay relative to control; conditions: MHOM/IN/80/DD8, 72 h, read-out: GI
Procedure, shortened: (§1)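 Exponential-phase Dd8-Luc promastigotes at 1×10^6/mL in M199 with 10% FBS, 24 °C, given 50 and 25 µM for 72 h. Vehicle 0.1% DMSO. Steady-Glo added 1:1, luminescence (RLU) read. IC50 from four-parameter Hill regression, derived only where inhibition exceeded 90%. Means of at least three independent experiments.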

Leishmania donovani [2] = assay: Antileishmanial activity against Leishmania donovani MHOM/IN/80/DD8 promastigote forms harboring luciferase gene at 50 uM after 72 hrs by Steady-Glo reagent based luminescence assay relative to control; conditions: MHOM/IN/80/DD8, 72 h, read-out: GI; procedure, shortened: as §1
Leishmania donovani [3] = assay: Antileishmanial activity against Leishmania donovani MHOM/IN/80/DD8 amastigote forms harboring luciferase gene infected in mouse J774 cells at 25 uM after 72 hrs by Steady-Glo reagent based luminescence assay relative to control; conditions: for inhibition of growth at 25 µM: MHOM/IN/80/DD8, J774, 72 h, read-out: GI
Procedure, shortened: (§2)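 Stationary-phase luciferase-expressing Dd8 promastigotes infected into J774 macrophages (4×10^4/mL seeded, 24 h, 37 °C, 5% CO2) at 1:8 macrophage:parasite for 24 h. Non-internalised parasites washed off. Compounds added at 50 and 25 µM in RPMI/10% FBS for 72 h. Lysis with Steady-Glo luciferin reagent plus PBS, luminescence read. Inhibition relative to untreated infected controls.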

Leishmania donovani [4] = assay: Antileishmanial activity against Leishmania donovani MHOM/IN/80/DD8 amastigote forms harboring luciferase gene infected in mouse J774 cells at 50 uM after 72 hrs by Steady-Glo reagent based luminescence assay relative to control; conditions: for inhibition of growth at 50 µM: MHOM/IN/80/DD8, J774, 72 h, read-out: GI; procedure, shortened: as §2

Compound | inhibition of growth at 25 µM (Leishmania donovani [1]) [%] | inhibition of growth at 50 µM (Leishmania donovani [2]) [%] | growth inhibition (GI) (Leishmania donovani [3]) | growth inhibition (GI) (Leishmania donovani [4]) | inhibition of growth at 25 µM (Leishmania donovani [3]) [%] | inhibition of growth at 50 µM (Leishmania donovani [4]) [%]
COc1cc(-c2c3c(nc4c2c(-c2c[nH]c5ccccc25)nn4-c2ccc(Cl)cc2)-c2ccccc2C3=O)cc(OC)c1OC | 28.3 | 41.1 | inactive | inactive |  | 
COc1ccc(-c2c3c(nc4c2c(-c2c[nH]c5ccccc25)nn4-c2ccc(Cl)cc2)CC(C)(C)CC3=O)c(OC)c1OC | 40.2 | 54.3 | inactive | inactive |  | 
COc1cc(-c2c3c(nc4c2c(-c2c[nH]c5ccccc25)nn4-c2ccc(Cl)cc2)CC(C)(C)CC3=O)cc(OC)c1OC | 59.1 | 68.6 | inactive | inactive |  | 
COc1ccc(-c2c3c(nc4c2c(-c2c[nH]c5ccccc25)nn4-c2ccc(Cl)cc2)-c2ccccc2C3=O)cc1 | 27.5 | 33.4 | inactive | inactive |  | 
CC1(C)CC(=O)C2=C(C1)Nc1c(c(-c3c[nH]c4ccccc34)nn1-c1ccc(Cl)cc1)C2c1cccs1 (stereo not drawn) | 82.5 | 86.5 |  |  | 43.8 | 51.7
COc1ccc(-c2c3c(nc4c2c(-c2c[nH]c5ccccc25)nn4-c2ccc(Cl)cc2)-c2ccccc2C3=O)c(OC)c1OC | 52.6 | 63.4 | inactive | inactive |  | 
COc1ccc(C2C3=C(CC(C)(C)CC3=O)Nc3c2c(-c2c[nH]c4ccccc24)nn3-c2ccc(Cl)c(Cl)c2)cc1OC (stereo not drawn) | 52.3 | 59.5 | inactive | inactive |  | 
COc1ccc(OC)c(-c2c3c(nc4c2c(-c2c[nH]c5ccccc25)nn4-c2ccc(Cl)cc2)CCC3=O)c1 | 61.2 | 67.2 | inactive | inactive |  | 
COc1ccc(OC)c(C2C3=C(CCC3=O)Nc3c2c(-c2c[nH]c4ccccc24)nn3-c2ccc(Cl)cc2)c1 (stereo not drawn) | 85.5 | 93.2 |  |  | 37.3 | 42.6
CC1(C)CC(=O)C2=C(C1)Nc1c(c(-c3c[nH]c4ccccc34)nn1-c1ccc(F)cc1)C2c1ccc(Cl)cc1 (stereo not drawn) | 54.3 | 65.3 | inactive | inactive |  | 
CC1(C)CC(=O)c2c(nc3c(c(-c4c[nH]c5ccccc45)nn3-c3ccc(Cl)cc3)c2-c2ccc(Cl)cc2Cl)C1 | 35.7 | 40.6 | inactive | inactive |  | 
COc1cc(C2C3=C(CCC3=O)Nc3c2c(-c2c[nH]c4ccccc24)nn3-c2ccc(Cl)cc2)cc(OC)c1O (stereo not drawn) | 79.1 | 89.6 |  |  | 25.2 | 30.7
COc1ccc(OC)c(-c2c3c(nc4c2c(-c2c[nH]c5ccccc25)nn4-c2ccc(Cl)cc2)CC(C)(C)CC3=O)c1 | 50.7 | 69.6 | inactive | inactive |  | 
COc1ccc(-c2c3c(nc4c2c(-c2c[nH]c5ccccc25)nn4-c2ccc(Cl)cc2)CC(C)(C)CC3=O)cc1 | 44.3 | 52 | inactive | inactive |  | 
CC1(C)CC(=O)c2c(nc3c(c(-c4c[nH]c5ccccc45)nn3-c3ccc(F)cc3)c2-c2ccc(Cl)cc2Cl)C1 | 44.6 | 48.4 | inactive | inactive |  | 
COc1ccc(OC)c(-c2c3c(nc4c2c(-c2c[nH]c5ccccc25)nn4-c2ccc(F)cc2)CC(C)(C)CC3=O)c1 | 84.1 | 90.3 |  |  | 22.4 | 27.9

Compound | inhibition of growth at 25 µM (Leishmania donovani [1]) [%] | inhibition of growth at 50 µM (Leishmania donovani [2]) [%] | growth inhibition (GI) (Leishmania donovani [3]) | growth inhibition (GI) (Leishmania donovani [4]) | inhibition of growth at 25 µM (Leishmania donovani [3]) [%] | inhibition of growth at 50 µM (Leishmania donovani [4]) [%]
COc1ccc(-c2c3c(nc4c2c(-c2c[nH]c5ccccc25)nn4-c2ccc(Cl)c(Cl)c2)CC(C)(C)CC3=O)cc1OC | 59.4 | 74.1 | inactive | inactive |  | 
COc1ccc(OC)c(-c2c3c(nc4c2c(-c2c[nH]c5ccccc25)nn4-c2ccc(Cl)c(Cl)c2)CC(C)(C)CC3=O)c1 | 41.3 | 51.8 |  |  | 24.6 | 41.3
CC1(C)CC(=O)c2c(nc3c(c(-c4c[nH]c5ccccc45)nn3-c3ccc(F)cc3)c2-c2ccc(Cl)cc2)C1 | 61.3 | 68.6 | inactive | inactive |  | 
O=C1C2=C(Nc3c(c(-c4c[nH]c5ccccc45)nn3-c3ccc(F)cc3)C2c2ccc(Cl)cc2)c2ccccc21 (stereo not drawn) | 54.2 | 68.3 | inactive | inactive |  | 
COc1cc(C2C3=C(CCC3=O)Nc3c2c(-c2c[nH]c4ccccc24)nn3-c2ccc(F)cc2)cc(OC)c1O (stereo not drawn) | 56.5 | 66.9 | inactive | inactive |  | 
O=C1C2=C(Nc3c(c(-c4c[nH]c5ccccc45)nn3-c3ccc(Cl)cc3)C2c2ccc(Cl)cc2)c2ccccc21 (stereo not drawn) | 49.1 | 62.4 | inactive | inactive |  | 
O=C1C2=C(Nc3c(c(-c4c[nH]c5ccccc45)nn3-c3ccc(Cl)cc3)C2c2cccs2)c2ccccc21 (stereo not drawn) | 65.3 | 69.2 | inactive | inactive |  | 
CC1(C)CC(=O)C2=C(C1)Nc1c(c(-c3c[nH]c4ccccc34)nn1-c1ccc(Cl)cc1)C2c1ccc(Cl)cc1 (stereo not drawn) | 62.5 | 65.4 | inactive | inactive |  | 
COc1cc(C2C3=C(CCC3=O)Nc3c2c(-c2c[nH]c4ccccc24)nn3-c2ccc(Cl)cc2)cc(OC)c1OC (stereo not drawn) | 78.4 | 81.2 |  |  | 45.2 | 59.6
COc1ccc(OC)c(-c2c3c(nc4c2c(-c2c[nH]c5ccccc25)nn4-c2ccc(F)cc2)-c2ccccc2C3=O)c1 | 49.8 | 58.3 | inactive | inactive |  | 
COc1ccc(C2C3=C(Nc4c2c(-c2c[nH]c5ccccc25)nn4-c2ccc(Cl)cc2)c2ccccc2C3=O)c(OC)c1OC (stereo not drawn) | 64.2 | 67.4 | inactive | inactive |  | 
COc1cc(C2C3=C(CC(C)(C)CC3=O)Nc3c2c(-c2c[nH]c4ccccc24)nn3-c2ccc(Cl)cc2)cc(OC)c1OC (stereo not drawn) | 79.3 | 86.7 |  |  | 23.6 | 28.2
COc1ccc(-c2c3c(nc4c2c(-c2c[nH]c5ccccc25)nn4-c2ccc(Cl)c(Cl)c2)CCC3=O)cc1OC | 52.4 | 81.1 |  |  | 20.8 | 34.3
COc1ccc(OC)c(-c2c3c(nc4c2c(-c2c[nH]c5ccccc25)nn4-c2ccc(Cl)cc2)-c2ccccc2C3=O)c1 | 44.6 | 53.6 | inactive | inactive |  | 
CC1(C)CC(=O)c2c(nc3c(c(-c4c[nH]c5ccccc45)nn3-c3ccc(Cl)cc3)c2-c2ccc(Cl)cc2)C1 | 56.7 | 67.4 | inactive | inactive |  | 
COc1cc(-c2c3c(nc4c2c(-c2c[nH]c5ccccc25)nn4-c2ccc(Cl)cc2)CCC3=O)cc(OC)c1OC | 66.8 | 72.3 | inactive | inactive |  | 
